Data taken from ChEMBL document CHEMBL4270541, “Synthesis and antimicrobial evaluation of amino sugar-based naphthoquinones and isoquinoline-5,8-diones and their halogenated compounds” (Eur J Med Chem, 2018).
In brackets after ≈: the same amount, converted by molar mass. Activity calls are given as the source filed them. The rule behind the calls is not given here.

Key:
Staphylococcus aureus [1] = test: Antimicrobial activity against methicillin-resistant Staphylococcus aureus BMB9393 at 256 ug/ml after 24 hrs by microdilution assay; format: functional, organism-based
Pseudomonas aeruginosa [2] = test: Bactericidal activity against Pseudomonas aeruginosa INCQS 00099 ATCC 27853 at 256 ug/ml incubated for 24 hrs followed by transfer of microbial suspension to agar plates and measured after 24 hrs post transfer by resazurin dye-based colorimetric analysis; format: functional, organism-based
Procedure, shortened: (§1)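 For MBC, 10 µL from each clear MIC well was plated on agar and incubated 24 h at 37°C. MBC is the minimum concentration inhibiting 99.9% of growth. […] Triplicate.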

Escherichia coli [3] = test: Antimicrobial activity against Escherichia coli INCQS 00033 ATCC 25922 assessed as zone of inhibition at 5 mg/ml after 18 to 24 hrs by disc diffusion method; format: functional; settings: ATCC 25922 INCQS 00033, read-out: IZ
[4] = system: Staphylococcus epidermidis; test: Ratio of MBC99.9 to MIC for Staphylococcus epidermidis INCQS 00016 ATCC 12228; format: functional, ATCC 12228 INCQS 00016
Procedure, shortened: (§2)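 MBC/MIC ratio from the 24 h, 37°C microdilution MIC and the agar-plating MBC (99.9% growth inhibition). A ratio ≤2 was classed as bactericidal and ≥4 as bacteriostatic.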

Pseudomonas aeruginosa [5] = test: Antimicrobial activity against Pseudomonas aeruginosa INCQS 00099 ATCC 27853 assessed as zone of inhibition at 5 mg/ml after 18 to 24 hrs by disc diffusion method; format: functional; settings: read-out: IZ
Staphylococcus aureus [6] = test: Antimicrobial activity against Staphylococcus aureus INCQS 00015 ATCC 25923 at 256 ug/ml after 24 hrs by microdilution assay; format: functional, organism-based
Escherichia coli [7] = test: Bactericidal activity against Escherichia coli INCQS 00033 ATCC 25922 at 256 ug/ml incubated for 24 hrs followed by transfer of microbial suspension to agar plates and measured after 24 hrs post transfer by resazurin dye-based colorimetric analysis; format: functional, organism-based; settings: ATCC 25922 INCQS 00033; procedure, shortened: as §1
Pseudomonas aeruginosa [8] = test: Antimicrobial activity against Pseudomonas aeruginosa INCQS 00099 ATCC 27853 at 256 ug/ml after 24 hrs by microdilution assay; format: functional, organism-based
Staphylococcus aureus [9] = test: Bactericidal activity against Staphylococcus aureus INCQS 00015 ATCC 25923 at 256 ug/ml incubated for 24 hrs followed by transfer of microbial suspension to agar plates and measured after 24 hrs post transfer by resazurin dye-based colorimetric analysis; format: functional, organism-based; procedure, shortened: as §1
[10] = system: Staphylococcus epidermidis; test: Antimicrobial activity against Staphylococcus epidermidis INCQS 00016 ATCC 12228 assessed as zone of inhibition at 5 mg/ml after 18 to 24 hrs by disc diffusion method; format: functional; settings: ATCC 12228 INCQS 00016, read-out: IZ
[11] = system: Staphylococcus epidermidis; test: Bactericidal activity against Staphylococcus epidermidis INCQS 00016 ATCC 12228 incubated for 24 hrs followed by transfer of microbial suspension to agar plates and measured after 24 hrs post transfer by resazurin dye-based colorimetric analysis; format: functional; settings: ATCC 12228 INCQS 00016, 24 h, read-out: MBC99.9; procedure, shortened: as §1
Staphylococcus aureus [12] = test: Antimicrobial activity against methicillin-resistant Staphylococcus aureus BMB9393 assessed as zone of inhibition at 5 mg/ml after 18 to 24 hrs by disc diffusion method; format: functional; settings: read-out: IZ
[13] = Hemolytic activity against human erythrocytes assessed as hemolysis at 200 ug/ml after 3 hrs by spectrophotometric analysis relative to control; format: ADME, cell-based, Erythrocyte; settings: read-out: Activity
Procedure, shortened: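 Erythrocytes collected in citrate tubes, washed three times with PBS pH 7.4 by centrifugation and resuspended in PBS. Incubated with compounds at 200 µg/mL for 3 h at 37°C. Released hemoglobin was read in the supernatant at 545 nm against 1% Triton X-100 (complete lysis) and 1% DMSO (negative control). Below 10% hemolysis was taken as hemocompatible. Three independent experiments.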

Enterococcus faecalis = test: Antimicrobial activity against Enterococcus faecalis INCQS 00234 ATCC 29212 assessed as zone of inhibition at 5 mg/ml after 18 to 24 hrs by disc diffusion method; format: functional; settings: ATCC 29212 INCQS 00234, read-out: IZ
Staphylococcus simulans [14] = test: Bactericidal activity against Staphylococcus simulans INCQS 00254 ATCC 27851 at 256 ug/ml incubated for 24 hrs followed by transfer of microbial suspension to agar plates and measured after 24 hrs post transfer by resazurin dye-based colorimetric analysis; format: functional, organism-based; procedure, shortened: as §1
Staphylococcus aureus [15] = test: Bactericidal activity against methicillin-resistant Staphylococcus aureus BMB9393 at 256 ug/ml incubated for 24 hrs followed by transfer of microbial suspension to agar plates and measured after 24 hrs post transfer by resazurin dye-based colorimetric analysis; format: functional, organism-based
Procedure, shortened: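 From MIC wells with no visible growth, 10 µL is transferred to agar plates and incubated 24 h at 37°C. MBC is the minimum concentration inhibiting 99.9% of growth. […] Triplicate.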

[16] = system: Staphylococcus epidermidis; test: Antimicrobial activity against Staphylococcus epidermidis INCQS 00016 ATCC 12228 after 24 hrs by microdilution assay; format: functional; settings: ATCC 12228 INCQS 00016, 24 h
Staphylococcus simulans [17] = test: Antimicrobial activity against Staphylococcus simulans INCQS 00254 ATCC 27851 assessed as zone of inhibition at 5 mg/ml after 18 to 24 hrs by disc diffusion method; format: functional; settings: read-out: IZ
Escherichia coli [18] = test: Antimicrobial activity against Escherichia coli INCQS 00033 ATCC 25922 at 256 ug/ml after 24 hrs by microdilution assay; format: functional, organism-based; settings: ATCC 25922 INCQS 00033
Klebsiella pneumoniae = test: Antimicrobial activity against Klebsiella pneumoniae INCQS 00083 ATCC 4352 assessed as zone of inhibition at 5 mg/ml after 18 to 24 hrs by disc diffusion method; format: functional; settings: read-out: IZ
Proteus mirabilis = test: Antimicrobial activity against Proteus mirabilis INCQS 00095 ATCC 15290 assessed as zone of inhibition at 5 mg/ml after 18 to 24 hrs by disc diffusion method; format: functional; settings: read-out: IZ
Staphylococcus simulans [19] = test: Antimicrobial activity against Staphylococcus simulans INCQS 00254 ATCC 27851 at 256 ug/ml after 24 hrs by microdilution assay; format: functional, organism-based
Staphylococcus aureus [20] = test: Antimicrobial activity against Staphylococcus aureus INCQS 00015 ATCC 25923 assessed as zone of inhibition at 5 mg/ml after 18 to 24 hrs by disc diffusion method; format: functional; settings: read-out: IZ
Pseudomonas aeruginosa [21] = test: Antimicrobial activity against Pseudomonas aeruginosa INCQS 00099 ATCC 27853 after 24 hrs by microdilution assay; format: functional; settings: INCQS 00099 ATCC 27853, 24 h
Escherichia coli [22] = test: Ratio of MBC99.9 to MIC for Escherichia coli INCQS 00033 ATCC 25922; format: functional, ATCC 25922 INCQS 00033; procedure, shortened: as §2
[23] = system: Staphylococcus epidermidis; test: Antimicrobial activity against Staphylococcus epidermidis INCQS 00016 ATCC 12228 at 256 ug/ml after 24 hrs by microdilution assay; format: functional, organism-based; settings: ATCC 12228 INCQS 00016
Pseudomonas aeruginosa [24] = test: Bactericidal activity against Pseudomonas aeruginosa INCQS 00099 ATCC 27853 incubated for 24 hrs followed by transfer of microbial suspension to agar plates and measured after 24 hrs post transfer by resazurin dye-based colorimetric analysis; format: functional; settings: INCQS 00099 ATCC 27853, 24 h, read-out: MBC99.9; procedure, shortened: as §1
Escherichia coli [25] = test: Bactericidal activity against Escherichia coli INCQS 00033 ATCC 25922 incubated for 24 hrs followed by transfer of microbial suspension to agar plates and measured after 24 hrs post transfer by resazurin dye-based colorimetric analysis; format: functional; settings: ATCC 25922 INCQS 00033, 24 h, read-out: MBC99.9; procedure, shortened: as §1
Pseudomonas aeruginosa [26] = test: Ratio of MBC99.9 to MIC for Pseudomonas aeruginosa INCQS 00099 ATCC 27853; format: functional; procedure, shortened: as §2
[27] = system: Staphylococcus epidermidis; test: Bactericidal activity against Staphylococcus epidermidis INCQS 00016 ATCC 12228 at 256 ug/ml incubated for 24 hrs followed by transfer of microbial suspension to agar plates and measured after 24 hrs post transfer by resazurin dye-based colorimetric analysis; format: functional, organism-based; settings: ATCC 12228 INCQS 00016; procedure, shortened: as §1
Escherichia coli [28] = test: Antimicrobial activity against Escherichia coli INCQS 00033 ATCC 25922 after 24 hrs by microdilution assay; format: functional; settings: ATCC 25922 INCQS 00033, 24 h

Compound | Activity (Staphylococcus aureus [1]) | Activity (Pseudomonas aeruginosa [2]) | zone of inhibition at 5000 µg/mL (Escherichia coli [3]) [mm] | Ratio [4] | zone of inhibition at 5000 µg/mL (Pseudomonas aeruginosa [5]) [mm] | Activity (Staphylococcus aureus [6]) | Activity (Escherichia coli [7]) | Activity (Pseudomonas aeruginosa [8]) | Activity (Staphylococcus aureus [9]) | zone of inhibition at 5000 µg/mL [10] [mm] | zone of inhibition at 5000 µg/mL (Staphylococcus aureus [12]) [mm] | hemolysis at 3 h, 200 ug/ml [13] [%] | zone of inhibition at 5000 µg/mL (Enterococcus faecalis) [mm] | Activity (Staphylococcus simulans [14]) | Activity (Staphylococcus aureus [15]) | zone of inhibition at 5000 µg/mL (Staphylococcus simulans [17]) [mm] | zone of inhibition at 5000 µg/mL (Klebsiella pneumoniae) [mm] | zone of inhibition at 5000 µg/mL (Proteus mirabilis) [mm] | Activity (Staphylococcus simulans [19]) | zone of inhibition at 5000 µg/mL (Staphylococcus aureus [20]) [mm] | also measured
COC(=O)c1c(C)nc(C)c2c1C(=O)C(Cl)=C(NC[C@H]1O[C@@H]3OC(C)(C)O[C@@H]3[C@H]1O)C2=O | inactive | inactive | 0 | 1 | 0 | inactive | inactive | inactive | inactive | 8 | 0 | 10.1 to 14.4 | 0 | inactive | inactive | 0 | 0 | 0 | inactive | 0 | MBC [11]: 32 mg/L (≈ 68.5 µM); MIC [16]: 32 mg/L (≈ 68.5 µM); Activity (Escherichia coli [18]): inactive
COC(=O)c1c(C)nc(C)c2c1C(=O)C=C(NC[C@H]1O[C@@H]3OC(C)(C)O[C@@H]3[C@H]1O)C2=O | inactive | inactive | 0 | 1 | 0 | inactive | inactive | inactive | inactive | 10 | 0 | < 10 | 0 | inactive | inactive | 0 | 0 | 0 | inactive | 0 | MBC [11]: 256 mg/L (≈ 592 µM); MIC [16]: 256 mg/L (≈ 592 µM); Activity (Escherichia coli [18]): inactive
CC1(C)O[C@H]2[C@@H](O1)[C@@H](CNC1=C(Cl)C(=O)c3ccccc3C1=O)O[C@@H]1OC(C)(C)O[C@@H]12 | inactive |  | 12 |  | 13 | inactive |  |  | inactive | 8 | 0 | < 10 | 0 | inactive | inactive | 0 | 0 | 0 | inactive | 9 | MIC (Pseudomonas aeruginosa [21]): 32 mg/L (≈ 71.1 µM); Ratio (Escherichia coli [22]): 1; Activity [23]: inactive; MBC (Pseudomonas aeruginosa [24]): 32 mg/L (≈ 71.1 µM); MBC (Escherichia coli [25]): 16 mg/L (≈ 35.6 µM); Ratio (Pseudomonas aeruginosa [26]): 1; Activity [27]: inactive; MIC (Escherichia coli [28]): 16 mg/L (≈ 35.6 µM)
CC1(C)O[C@H]2O[C@H](CNC3=C(Cl)C(=O)c4ccccc4C3=O)[C@H](O)[C@H]2O1 | inactive |  | 17 |  | 21 | inactive |  |  | inactive | 15 | 0 | 10.1 to 14.4 | 0 | inactive | inactive | 13 | 0 | 0 | inactive | 14 | MIC (Pseudomonas aeruginosa [21]): 8 mg/L (≈ 21.1 µM); Ratio (Escherichia coli [22]): 1; Activity [23]: inactive; MBC (Pseudomonas aeruginosa [24]): 8 mg/L (≈ 21.1 µM); MBC (Escherichia coli [25]): 4 mg/L (≈ 10.5 µM); Ratio (Pseudomonas aeruginosa [26]): 1; Activity [27]: inactive; MIC (Escherichia coli [28]): 4 mg/L (≈ 10.5 µM)
